Legend:
Assay type in all cases: functional
[1] = test system: COLO 205; assay: Growth inhibition of human COLO205 cells at 10 uM after 48 hrs by SRB assay; conditions: COLO 205, 48 h, read-out: GI
Outline: (§1)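 Cells grown in RPMI 1640 with 5% FBS and 2 mM L-glutamine, plated at 5000–40,000 cells/well by doubling time and preincubated 24 h (37 °C, 5% CO2); a time-zero plate is TCA-fixed. Single dose added, then 48 h incubation. Fixed with cold TCA, stained with 0.4% SRB, dye solubilized in 10 mM Tris base, absorbance at 515 nm; percent growth vs time-zero and untreated control.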

[2] = Growth inhibition of human HCC2998 cells at 10 uM after 48 hrs by SRB assay; conditions: HCC 2998, 48 h, read-out: GI; outline: as §1
[3] = test system: NCI-H322M; assay: Growth inhibition of human NCI-H322M cells at 10 uM after 48 hrs by SRB assay; conditions: read-out: GI; outline: as §1
[4] = test system: NCI-H460; assay: Growth inhibition of human NCI-H460 cells at 10 uM after 48 hrs by SRB assay; conditions: NCI-H460, 48 h, read-out: GI; outline: as §1
[5] = test system: NCI-H23; assay: Growth inhibition of human NCI-H23 cells at 10 uM after 48 hrs by SRB assay; conditions: NCI-H23, 48 h, read-out: GI; outline: as §1
[6] = test system: HOP-92; assay: Growth inhibition of human HOP92 cells at 10 uM after 48 hrs by SRB assay; conditions: HOP-92, 48 h, read-out: GI; outline: as §1
[7] = test system: CCRF-CEM; assay: Growth inhibition of human CCRF-CEM cells at 10 uM after 48 hrs by SRB assay; conditions: read-out: GI; outline: as §1
[8] = test system: HL-60(TB); assay: Growth inhibition of human HL-60(TB) cells at 10 uM after 48 hrs by SRB assay; conditions: HL-60, 48 h, read-out: GI
Outline: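 Single-concentration pass across the 60-line panel in RPMI 1640 with 5% FBS. Cells preincubated 24 h, then exposed 48 h at 37 °C, 5% CO2. Read by SRB staining with absorbance at 515 nm. Percent growth is taken relative to time-zero and untreated controls and reported as percent growth inhibition (GI %).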

[9] = test system: K562; assay: Growth inhibition of human K562 cells at 10 uM after 48 hrs by SRB assay; conditions: K562, 48 h, read-out: GI; outline: as §1
[10] = test system: SR; assay: Growth inhibition of human SR cells at 10 uM after 48 hrs by SRB assay; conditions: read-out: GI
Outline: (§2)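 NCI 60-cell-line screen with a single 10 µM dose. Cells are grown in RPMI 1640 with 5% FBS and 2 mM L-glutamine, plated at 5000–40,000 cells/well according to doubling time, and preincubated 24 h at 37 °C, 5% CO2; time-zero plates are TCA-fixed at that point. Drug exposure is 48 h. Adherent cells are fixed with cold TCA, stained with 0.4% SRB in 1% acetic acid and read at 515 nm. Percent growth is calculated relative to time-zero and untreated controls and reported as GI%.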

[11] = test system: BT-549; assay: Growth inhibition of human BT549 cells at 10 uM after 48 hrs by SRB assay; conditions: BT-549, 48 h, read-out: GI; outline: as §1
[12] = test system: Hs-578T; assay: Growth inhibition of human Hs578T cells at 10 uM after 48 hrs by SRB assay; conditions: read-out: GI; outline: as §1
[13] = test system: MCF7; assay: Growth inhibition of human MCF7 cells at 10 uM after 48 hrs by SRB assay; conditions: MCF7, 48 h, read-out: GI; outline: as §1
[14] = test system: MDA-MB-231; assay: Growth inhibition of human MDA-MB-231 cells at 10 uM after 48 hrs by SRB assay; conditions: MDA-MB-231, 48 h, read-out: GI; outline: as §1
[15] = test system: RXF 393; assay: Growth inhibition of human RXF393 cells at 10 uM after 48 hrs by SRB assay; conditions: RXF 393, 48 h, read-out: GI; outline: as §1
[16] = test system: SN12C; assay: Growth inhibition of human SN12C cells at 10 uM after 48 hrs by SRB assay; conditions: read-out: GI; outline: as §2
[17] = test system: A498; assay: Growth inhibition of human A498 cells at 10 uM after 48 hrs by SRB assay; conditions: A498, 48 h, read-out: GI; outline: as §1
[18] = test system: ACHN; assay: Growth inhibition of human ACHN cells at 10 uM after 48 hrs by SRB assay; conditions: read-out: GI; outline: as §1
[19] = test system: CAKI-1; assay: Growth inhibition of human Caki1 cells at 10 uM after 48 hrs by SRB assay; conditions: CAKI-1, 48 h, read-out: GI; outline: as §1
[20] = test system: SK-OV-3; assay: Growth inhibition of human SKOV3 cells at 10 uM after 48 hrs by SRB assay; conditions: SK-OV-3, 48 h, read-out: GI; outline: as §2
[21] = test system: OVCAR-4; assay: Growth inhibition of human OVCAR4 cells at 10 uM after 48 hrs by SRB assay; conditions: OVCAR-4, 48 h, read-out: GI; outline: as §1
[22] = test system: IGROV-1; assay: Growth inhibition of human IGROV1 cells at 10 uM after 48 hrs by SRB assay; conditions: IGROV-1, 48 h, read-out: GI; outline: as §1
[23] = test system: UACC-62; assay: Growth inhibition of human UACC62 cells at 10 uM after 48 hrs by SRB assay; conditions: UACC-62, 48 h, read-out: GI; outline: as §2
[24] = test system: SK-MEL-28; assay: Growth inhibition of human SK-MEL-28 cells at 10 uM after 48 hrs by SRB assay; conditions: SK-MEL-28, 48 h, read-out: GI; outline: as §1
[25] = test system: MDA-MB-435; assay: Growth inhibition of human MDA-MB-435 cells at 10 uM after 48 hrs by SRB assay; conditions: MDA-MB-435, 48 h, read-out: GI; outline: as §1
[26] = test system: M14; assay: Growth inhibition of human M14 cells at 10 uM after 48 hrs by SRB assay; conditions: M14, 48 h, read-out: GI; outline: as §1
[27] = test system: LOX IMVI; assay: Growth inhibition of human LOXIMVI cells at 10 uM after 48 hrs by SRB assay; conditions: read-out: GI; outline: as §1
[28] = test system: SNB-75; assay: Growth inhibition of human SNB75 cells at 10 uM after 48 hrs by SRB assay; conditions: SNB-75, 48 h, read-out: GI; outline: as §2
[29] = test system: SF-539; assay: Growth inhibition of human SF539 cells at 10 uM after 48 hrs by SRB assay; conditions: SF-539, 48 h, read-out: GI; outline: as §1
[30] = test system: HT-29; assay: Growth inhibition of human HT-29 cells at 10 uM after 48 hrs by SRB assay; conditions: HT-29, 48 h, read-out: GI; outline: as §1
[31] = test system: HCT-116; assay: Growth inhibition of human HCT116 cells at 10 uM after 48 hrs by SRB assay; conditions: HCT-116, 48 h, read-out: GI; outline: as §1
[32] = test system: UACC-257; assay: Growth inhibition of human UACC257 cells at 10 uM after 48 hrs by SRB assay; conditions: UACC-257, 48 h, read-out: GI; outline: as §2
[33] = test system: U-251; assay: Growth inhibition of human U251 cells at 10 uM after 48 hrs by SRB assay; conditions: U-251, 48 h, read-out: GI; outline: as §2
[34] = test system: SF-295; assay: Growth inhibition of human SF295 cells at 10 uM after 48 hrs by SRB assay; conditions: SF-295, 48 h, read-out: GI; outline: as §1

Structure (SMILES) | inhibition of growth at 10 µM [1] [%] | inhibition of growth at 10 µM [2] [%] | inhibition of growth at 10 µM [3] [%] | inhibition of growth at 10 µM [4] [%] | inhibition of growth at 10 µM [5] [%] | inhibition of growth at 10 µM [6] [%] | inhibition of growth at 10 µM [7] [%] | inhibition of growth at 10 µM [8] [%] | inhibition of growth at 10 µM [9] [%] | inhibition of growth at 10 µM [11] [%] | inhibition of growth at 10 µM [12] [%] | inhibition of growth at 10 µM [13] [%] | inhibition of growth at 10 µM [14] [%] | inhibition of growth at 10 µM [15] [%] | inhibition of growth at 10 µM [16] [%] | inhibition of growth at 10 µM [17] [%] | inhibition of growth at 10 µM [18] [%] | inhibition of growth at 10 µM [19] [%] | inhibition of growth at 10 µM [20] [%] | inhibition of growth at 10 µM [21] [%] | further results
O=c1c2cccc3c(Nc4ccccn4)ccc(c32)c2nc3ccccc3n12 | 29 | 31.5 | 25.5 | 47.3 | 34.5 | 45.1 | 48.2 | 37.7 | 53.5 | < 20 | < 20 | 71.3 | 29.4 | < 20 | 28.3 | < 20 | 23.9 | 48.2 | < 20 | 30.9 | inhibition of growth at 10 µM [10]: 29.8%; inhibition of growth at 10 µM [22]: 43.4%; inhibition of growth at 10 µM [23]: 35.7%; inhibition of growth at 10 µM [24]: < 20%; inhibition of growth at 10 µM [25]: < 20%; inhibition of growth at 10 µM [26]: < 20%; inhibition of growth at 10 µM [27]: 30.4%; inhibition of growth at 10 µM [28]: 21.4%; inhibition of growth at 10 µM [29]: < 20%; inhibition of growth at 10 µM [30]: 35.4%; inhibition of growth at 10 µM [31]: 35%
O=c1c2cccc3c(Nc4c(F)cccc4F)ccc(c32)c2nc3ccccc3n12 | < 20 | 27.3 | < 20 | 27.3 | < 20 | 35.8 | 27.5 | < 20 | < 20 | < 20 | < 20 | 79.6 | < 20 | < 20 | < 20 | < 20 | < 20 | 38 | < 20 | < 20 | inhibition of growth at 10 µM [10]: 78.5%; inhibition of growth at 10 µM [22]: 46.6%; inhibition of growth at 10 µM [23]: < 20%; inhibition of growth at 10 µM [24]: < 20%; inhibition of growth at 10 µM [25]: < 20%; inhibition of growth at 10 µM [26]: < 20%; inhibition of growth at 10 µM [27]: < 20%; inhibition of growth at 10 µM [28]: 20.1%; inhibition of growth at 10 µM [29]: < 20%; inhibition of growth at 10 µM [30]: < 20%; inhibition of growth at 10 µM [31]: < 20%
O=c1c2cccc3c(Nc4ccc(F)cc4)ccc(c32)c2nc3ccccc3n12 | < 20 | 23.9 | 32.2 | 22.1 | < 20 | 46.8 | < 20 | < 20 | < 20 | < 20 | 26.4 | 89.9 | 29.1 | < 20 | < 20 | 33.8 | < 20 | 20.1 | < 20 | 24 | inhibition of growth at 10 µM [23]: 32.2%; inhibition of growth at 10 µM [32]: < 20%; inhibition of growth at 10 µM [24]: < 20%; inhibition of growth at 10 µM [25]: < 20%; inhibition of growth at 10 µM [26]: < 20%; inhibition of growth at 10 µM [27]: < 20%; inhibition of growth at 10 µM [33]: < 20%; inhibition of growth at 10 µM [28]: 29.2%; inhibition of growth at 10 µM [34]: < 20%; inhibition of growth at 10 µM [29]: < 20%; inhibition of growth at 10 µM [30]: < 20%; inhibition of growth at 10 µM [31]: < 20%
O=c1c2cccc3c(NC4CCCCC4)ccc(c32)c2nc3ccccc3n12 | 24.4 | 48.3 | < 20 | 65.3 | 54 | 51.5 | 34.6 | 37.4 | 33.1 | < 20 | < 20 | 86.5 | < 20 | < 20 | < 20 | < 20 | 27.1 | 52.8 | < 20 | < 20 | inhibition of growth at 10 µM [10]: 98.9%; inhibition of growth at 10 µM [22]: 58.8%; inhibition of growth at 10 µM [23]: < 20%; inhibition of growth at 10 µM [24]: < 20%; inhibition of growth at 10 µM [25]: < 20%; inhibition of growth at 10 µM [26]: < 20%; inhibition of growth at 10 µM [27]: 26.6%; inhibition of growth at 10 µM [28]: < 20%; inhibition of growth at 10 µM [29]: < 20%; inhibition of growth at 10 µM [30]: 23.1%; inhibition of growth at 10 µM [31]: < 20%
CCCCNc1ccc2c3c1cccc3c(=O)n1c3ccccc3nc21 | < 20 | 26 | < 20 | 51.6 | 40 | 38.8 | 25 | 36.6 | 21.2 | < 20 | < 20 | 89.7 | 20.2 | < 20 | < 20 | < 20 | < 20 | 56.8 | < 20 | < 20 | inhibition of growth at 10 µM [10]: 84.4%; inhibition of growth at 10 µM [22]: 58.2%; inhibition of growth at 10 µM [23]: < 20%; inhibition of growth at 10 µM [24]: < 20%; inhibition of growth at 10 µM [25]: < 20%; inhibition of growth at 10 µM [26]: < 20%; inhibition of growth at 10 µM [27]: 24.1%; inhibition of growth at 10 µM [28]: 26.6%; inhibition of growth at 10 µM [29]: < 20%; inhibition of growth at 10 µM [30]: < 20%; inhibition of growth at 10 µM [31]: < 20%

From ChEMBL document CHEMBL2424551, “Synthesis, in vitro evaluation and molecular modelling of naphthalimide analogue as anticancer agents” (2013)
